Experimental data reported in paper PMC6438620 (Bioorganic & medicinal chemistry letters, 2018).

Key:
D4 dopamine receptor = target: T1, D4 dopamine receptor (Homo sapiens, UniProt P21917); assay: PDSP primary binding and radioligand binding
T1 sequence (P21917 1-419): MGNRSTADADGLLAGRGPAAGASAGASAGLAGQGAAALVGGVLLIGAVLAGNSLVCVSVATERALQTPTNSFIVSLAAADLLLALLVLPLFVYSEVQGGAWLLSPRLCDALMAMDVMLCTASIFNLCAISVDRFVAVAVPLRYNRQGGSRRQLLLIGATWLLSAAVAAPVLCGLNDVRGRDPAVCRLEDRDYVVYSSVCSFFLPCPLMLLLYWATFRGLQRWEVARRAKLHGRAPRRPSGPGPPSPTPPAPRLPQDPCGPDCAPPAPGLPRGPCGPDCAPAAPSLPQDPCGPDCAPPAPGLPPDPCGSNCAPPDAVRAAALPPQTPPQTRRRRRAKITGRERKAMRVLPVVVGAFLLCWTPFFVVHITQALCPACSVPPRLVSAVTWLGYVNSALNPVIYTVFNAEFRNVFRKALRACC

Toxicity in mice = conditions: mouse, in vivo
Summary of the method: (§1)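 Female C57BL6 mice were dosed with test compound at 5 mg/kg i.p. once daily for seven consecutive days and sacrificed 24 h after the last injection. Blood clinical chemistry covered electrolytes, minerals, total protein, albumin, globulin, A/G ratio, BUN, ALT, AST, GLDH, ALP, bilirubin, amylase and creatine kinase.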

[1] = Tissue distribution by LC-MS/MS after 7-day i.p. treatment; conditions: 5 mg/kg i.p. daily for 7 days, 24 h after last injection
[2] = test system: LLC luc and MDA MB-231 cell lines; assay: MTT colorimetric cytotoxicity assay, values given over both cell lines; conditions: for Cytotoxic activity compared with penfluridol: MTT, LLC luc and MDA MB-231
[3] = Clinical chemistry analysis of blood samples; type: in vivo, C57BL6 mice; conditions: 5 mg/kg, daily i.p. dosing for 7 days, n = 5
Summary of the method: as §1

[4] = target: H1 (histamine receptor 1) (Homo sapiens, UniProt P35367); assay: PDSP primary binding and radioligand binding
[5] = target: H2 (histamine receptor 2) (Homo sapiens, UniProt P25021); assay: PDSP primary binding and radioligand binding
serotonin receptors = assay: PDSP binding at serotonin receptor subtypes

Sequence of H1 (histamine receptor 1) (P35367 whole entry): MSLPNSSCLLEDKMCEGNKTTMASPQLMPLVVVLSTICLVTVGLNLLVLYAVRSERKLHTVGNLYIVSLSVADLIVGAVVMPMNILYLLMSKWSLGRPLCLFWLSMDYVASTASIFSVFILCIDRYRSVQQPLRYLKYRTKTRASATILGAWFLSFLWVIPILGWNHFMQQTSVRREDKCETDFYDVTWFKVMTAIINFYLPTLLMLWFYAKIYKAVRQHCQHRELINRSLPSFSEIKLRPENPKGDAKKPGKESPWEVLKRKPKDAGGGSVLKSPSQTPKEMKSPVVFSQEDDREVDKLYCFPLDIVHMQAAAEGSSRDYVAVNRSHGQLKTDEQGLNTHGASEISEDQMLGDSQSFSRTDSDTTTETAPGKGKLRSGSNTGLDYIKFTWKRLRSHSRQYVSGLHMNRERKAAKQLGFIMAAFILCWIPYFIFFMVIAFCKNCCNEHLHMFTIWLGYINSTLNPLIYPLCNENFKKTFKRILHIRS
Sequence of H2 (histamine receptor 2) (P25021 whole entry): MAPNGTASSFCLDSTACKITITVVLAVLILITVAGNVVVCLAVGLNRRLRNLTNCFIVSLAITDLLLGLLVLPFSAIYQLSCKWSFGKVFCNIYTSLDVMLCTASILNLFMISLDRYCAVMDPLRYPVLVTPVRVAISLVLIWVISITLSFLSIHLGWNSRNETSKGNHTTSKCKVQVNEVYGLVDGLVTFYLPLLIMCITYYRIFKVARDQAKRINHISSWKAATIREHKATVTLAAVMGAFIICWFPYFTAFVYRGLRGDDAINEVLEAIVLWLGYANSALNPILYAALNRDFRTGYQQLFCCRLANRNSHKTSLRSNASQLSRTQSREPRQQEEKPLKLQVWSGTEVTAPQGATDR

Structure (SMILES)	Toxicity in mice (Toxicity in mice)	Distribution pattern: accumulation of the drug [1]	Cytotoxic activity compared with penfluridol [2]	Alkaline phosphatase (ALP) levels [3]	Blood urea nitrogen (BUN) levels [3]	Glutamate dehydrogenase (GLDH) [3]	Inhibition at some serotonin receptors (serotonin receptors; primary binding)	other results
OC1(c2ccc(Cl)c(C(F)(F)F)c2)CCN(CCCCC(c2ccc(F)cc2)c2ccc(F)cc2)CC1 [8a]	no toxicity in mice	predominantly in the adipose tissue and lungs						Ki (D4 dopamine receptor): 25 nM; Level of the drug in the brain relative to penfluridol [1]: higher level of the drug in the brain relative to penfluridol
OC1(c2ccc(Cl)c(C(F)(F)F)c2)CCN(CCCC(c2ccccc2)c2ccccc2)CC1 [8b]			reduced activity					
OC1(c2ccc(Cl)c(C(F)(F)F)c2)CCN(CCCCCc2ccc(F)cc2)CC1 [compound 13]			reduced activity					
COc1ccc(N(CCCCN2CCC(O)(c3ccc(Cl)c(C(F)(F)F)c3)CC2)c2ccc(OC)cc2)cc1 [8c]	no toxicity in mice			None of these changes was observed	None of these changes was observed	None of these changes was observed		Concentration of the drug in all tested samples (plasma, brain, lungs, adipose tissue) [1]: lower concentration of the drug in all tested samples
OC1(c2ccc(Cl)c(C(F)(F)F)c2)CCN(CCCCN(c2ccc(F)cc2)c2ccc(F)cc2)CC1 [11b]							50–80%	Activity at H1 receptor [4]: abolished activity; Activity at H2 receptor [5]: abolished activity; Change of Ki values compared to penfluridol (serotonin receptors; other serotonin receptor subtypes): 3–16 fold; Inhibition levels at other serotonin receptor subtypes (serotonin receptors; primary binding, other serotonin receptor subtypes): > 90%
OC1(c2ccc(Cl)c(C(F)(F)F)c2)CCN(CCCC(c2ccc(F)cc2)c2ccc(F)cc2)CC1 [penfluridol, reference compound]		predominantly in the adipose tissue and lungs		decreased ALP levels	decreased BUN levels	increased GLDH	95–100%	IC50 ([2]; Homo sapiens, MDA-MB-231, read-out: IC50 (cytotoxicity, MTT)): 4300 to 5100 nM
